Source: ChEMBL document CHEMBL1139058, “Synthesis, in vitro and in silico evaluation of l-tyrosine containing PPARalpha/gamma dual agonists” (2007)

Key:
[1] = target: T1, Peroxisome proliferator-activated receptor alpha (Homo sapiens) (UniProt Q07869); assay: Agonist activity at human PPARalpha in HEK293T cells at 50 uM by GAL4 transactivation assay relative to WY-14643; format: functional, cell-based; details: HEK-293T
T1 sequence (whole entry): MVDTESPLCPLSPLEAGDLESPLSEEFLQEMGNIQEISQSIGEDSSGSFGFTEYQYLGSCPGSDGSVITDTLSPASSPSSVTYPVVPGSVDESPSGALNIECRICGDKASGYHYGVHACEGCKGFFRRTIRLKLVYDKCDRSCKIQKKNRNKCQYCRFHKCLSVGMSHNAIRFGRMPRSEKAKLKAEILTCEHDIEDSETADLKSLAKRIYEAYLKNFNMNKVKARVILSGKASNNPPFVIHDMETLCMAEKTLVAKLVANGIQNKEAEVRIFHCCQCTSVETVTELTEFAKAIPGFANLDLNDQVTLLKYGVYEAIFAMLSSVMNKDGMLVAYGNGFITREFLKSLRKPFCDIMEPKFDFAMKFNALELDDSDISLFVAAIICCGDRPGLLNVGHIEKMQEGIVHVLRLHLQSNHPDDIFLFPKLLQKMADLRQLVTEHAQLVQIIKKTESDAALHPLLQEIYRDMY
Outline: (§1)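 HEK 293T cells grown in DMEM-10% FBS at 37 °C, 5% CO2, then plated at 50–60% confluence in DMEM with 10% delipidated FBS one day before Superfect transfection. Reagent removed after 3 h. At 42 h post-transfection, cells moved to phenol red-free DMEM-DFBS and treated 18 h with compound or vehicle. Cells lysed, luciferase measured, expressed as fold activation over untreated cells.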

[2] = Agonist activity at human PPARgamma 1 in HEK293T cells at 50 uM by GAL4 transactivation assay relative to rosiglitazone; format: functional, HEK-293T; outline: as §1

Row | Activity [1] | SMILES | Activity [2]
1 | 1.4 | C/C(=C/C(=O)c1ccccc1)N[C@@H](Cc1ccc(OCCn2c3ccccc3c3ccccc32)cc1)C(=O)O | 1.7
2 | 1.2 | COC(=O)[C@H](Cc1ccc(OCCn2c3ccccc3c3ccccc32)cc1)N/C(C)=C\C(=O)c1ccccc1 | 1.9
3 | 0.3 | C/C(=C/C(=O)c1ccccc1)N[C@@H](Cc1ccc(OCCc2ccc(C(F)(F)F)cc2)cc1)C(=O)O | 0.7
4 | 5.1 | C/C(=C/C(=O)c1ccccc1)N[C@@H](Cc1ccc(OCCCOc2cccc3[nH]c4ccccc4c23)cc1)C(=O)O | 15.1
5 | 4.6 | C/C(=C/C(=O)c1ccccc1)N[C@@H](Cc1ccc(OCCOc2cccc3[nH]c4ccccc4c23)cc1)C(=O)O | 48.2
6 | 1.1 | C/C(=C/C(=O)c1ccccc1)N[C@@H](Cc1ccc(OCCOc2cc(C(F)(F)F)nc3c(C(F)(F)F)cccc23)cc1)C(=O)O | 2.3
7 | 0.5 | COC(=O)[C@H](Cc1ccc(OCCn2c3ccccc3c3ccccc32)cc1)NC1=C(C(=O)c2ccccc2)CCCC1 | 3
8 | 1.9 | COC(=O)[C@H](Cc1ccc(OCCOc2ccc3c(c2)[nH]c2ccccc23)cc1)N/C(C)=C\C(=O)c1ccccc1 | 1.8
9 | 1.4 | COC(=O)[C@H](Cc1ccc(OCCOc2cccc3[nH]c4ccccc4c23)cc1)NC1=C(C(=O)c2ccccc2)CCCC1 | 4.7
10 | 2.8 | C/C(=C/C(=O)c1ccccc1)N[C@@H](Cc1ccc(OCCOc2ccc(C(=O)c3ccc(Cl)cc3)cc2)cc1)C(=O)O | 22.6
11 | 2 | C/C(=C/C(=O)c1ccccc1)N[C@@H](Cc1ccc(OCCOc2ccc3c(c2)[nH]c2ccccc23)cc1)C(=O)O | 4.2
12 | 1 | O=C(C1=C(N[C@@H](Cc2ccc(OCCn3c4ccccc4c4ccccc43)cc2)C(=O)O)CCCC1)c1ccccc1 | 8.4
13 | 1.2 | O=C(C1=C(N[C@@H](Cc2ccc(OCCOc3cccc4[nH]c5ccccc5c34)cc2)C(=O)O)CCCC1)c1ccccc1 | 11.2
